Test results taken from publication PMC3190051 (Bioorganic & medicinal chemistry letters, 2011).
Changes are numbered by the printed parent chain. pEC50: −log10 of the molar value. Like-named read-outs stand apart in the source and are kept apart here. Values belong to the compound of their own block, whether it stands above or below them.

Legend:
[1] = tested on: M2–M5; assay: M2–M5 selectivity, full CRCs in HTS high-expressing CHO cell lines; type: cell-based, rat; conditions: read-out: M2–M5 EC50s; HTS high-expressing CHO cell line; average of at least three determinations
[2] = tested on: TREx293-hM1 cells
[3] = tested on: 68 GPCRs, ion channels and transporters (including all the BARs); conditions: 10 µM; cited from earlier work
[4] = tested on: TREx293-hM1 cells; conditions: in cell culture; cited from earlier work
[5] = tested on: NMDA receptor currents in hippocampal CA1 pyramidal cells; conditions: cited from earlier work
[6] = tested on: M2–M5; conditions: read-out: EC50 versus M2–M5; ML071 probe data; cited from earlier work
[7] = target: T1, M1 (Rattus norvegicus, UniProt P08482); assay: functional M1 agonist assay in rat HTS high-expressing CHO cell line; type: cell-based; conditions: 10 µM M1 single point screen
T1 sequence (P08482 1-460): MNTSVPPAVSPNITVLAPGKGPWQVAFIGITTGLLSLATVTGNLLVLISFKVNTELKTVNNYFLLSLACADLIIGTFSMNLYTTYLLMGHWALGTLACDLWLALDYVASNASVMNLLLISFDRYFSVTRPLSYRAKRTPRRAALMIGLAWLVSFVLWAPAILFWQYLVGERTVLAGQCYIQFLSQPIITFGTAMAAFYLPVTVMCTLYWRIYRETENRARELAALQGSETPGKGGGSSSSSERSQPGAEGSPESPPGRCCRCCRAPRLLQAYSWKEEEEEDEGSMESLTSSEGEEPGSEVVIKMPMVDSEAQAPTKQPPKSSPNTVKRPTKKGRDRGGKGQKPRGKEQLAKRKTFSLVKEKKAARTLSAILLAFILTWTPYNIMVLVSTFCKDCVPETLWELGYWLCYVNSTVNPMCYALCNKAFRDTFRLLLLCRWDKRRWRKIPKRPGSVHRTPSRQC

[8] = tested on: NMDA receptor currents in hippocampal CA1 pyramidal cells; assay: potentiation of NMDA receptor currents, whole cell recording; type: cell-based; conditions: 30 µM
Summary of the method: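 Whole-cell recording of NMDA-evoked currents in hippocampal CA1 pyramidal cells. Current amplitude was normalized and followed over time before, during and after application of 30 µM test compound.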

[9] = oral plasma:brain level; type: in vivo, male Sprague-Dawley rats; conditions: 10 mg/kg oral, 90 minute endpoint, individual animal
[10] = intrinsic clearance, human; type: in vitro ADME
[11] = tested on: 68 GPCRs, ion channels and transporters (including all the BARs); assay: radioligand binding panel of 68 GPCRs, ion channels and transporters; conditions: 10 µM
[12] = target: D2 receptor (Homo sapiens, UniProt P14416); assay: functional D2 antagonism CRC; type: cell-based
Chain of D2 receptor (P14416 whole entry): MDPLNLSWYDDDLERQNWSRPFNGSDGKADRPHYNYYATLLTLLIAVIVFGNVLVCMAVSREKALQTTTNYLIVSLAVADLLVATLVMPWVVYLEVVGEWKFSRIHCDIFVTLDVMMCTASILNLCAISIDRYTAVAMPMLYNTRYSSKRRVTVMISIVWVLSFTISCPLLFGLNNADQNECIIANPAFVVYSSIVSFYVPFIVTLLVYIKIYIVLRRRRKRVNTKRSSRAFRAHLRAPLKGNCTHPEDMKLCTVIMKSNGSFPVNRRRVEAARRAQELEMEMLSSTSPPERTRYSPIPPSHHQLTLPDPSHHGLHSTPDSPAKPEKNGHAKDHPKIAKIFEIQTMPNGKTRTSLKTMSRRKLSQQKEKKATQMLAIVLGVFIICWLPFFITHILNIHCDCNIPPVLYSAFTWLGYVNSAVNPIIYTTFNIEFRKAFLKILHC

[13] = intrinsic clearance, rat; type: in vitro ADME
[14] = target: T2, M1 (Homo sapiens, UniProt P11229); assay: M1 agonist assay in new cell lines with expression resembling native levels; type: cell-based, rat and human; conditions: new cell lines with expression more closely resembling native levels
T2 sequence (P11229 1-460): T1 sequence (P08482 1-460) with V5A, S254T, S309P, K320R, G337A, V413I

Structure (SMILES): C[N+](C)(C)CCOC(N)=O.[Cl-] [carbachol]
increase in soluble APP (sAPPα) [2]: significant increase

Structure (SMILES): CCOC(=O)N1CCC(NCCNC(=O)c2ccccc2C)CC1 [compound 8]
activity in radioligand binding panel [3]: ≤ 50% | pEC50 [1]: < 4.52 | soluble APP (sAPPα) [4]: significant increase | effect on NMDA receptor currents [5]: potentiated NMDA receptor currents | pEC50 [6]: < 4.52

Structure (SMILES): CCOC(=O)N1CCC(N2CCN(C(=O)c3ccccc3C)CC2)CC1 [compound 13]
M1 activation [7]: less than 30%

Structure (SMILES): CCOC(=O)N1CCC(N2C[C@@H]3C[C@H]2CN3C(=O)c2ccccc2C)CC1 [compound 14]
M1 activation [7]: less than 30%

Structure (SMILES): CCOC(=O)N1CCC(N2C[C@H]3CN(C(=O)c4ccccc4C)C[C@H]3C2)CC1 [compound 15]
M1 activation [7]: less than 30%

Structure (SMILES): CCOC(=O)N1CCC(N2CCC[C@H](NC(=O)c3ccccc3C)C2)CC1 [compound 16]
M1 activation [7]: inactive

Structure (SMILES): CCOC(=O)N1CCC(N2CCC[C@@H](NC(=O)c3ccccc3C)C2)CC1 [compound 17]
persistence of potentiation after washout [8]: 10 min | effect on NMDA receptor currents ([8]; listed as VU0364572): potentiates NMDA receptor currents | pEC50 [1]: < 4.52 | Brain [9]: 1.89 µM | Brain:Plasma [9]: 1.17 | Plasma [9]: 1.62 µM | concentration at 90 min ([9]; male, Sprague-Dawley, rat, brain, oral, 10 mg/kg): 2230 nM | Kp at 1.5 h ([9]; male, Sprague-Dawley, rat, brain/plasma, po, 10 mg/kg, Brain:Plasma): 1.54 | CLint scaled [10]: 11.2 mL/min/kg | M1 activation [7]: full activation of M1 | inhibition in radioligand binding panel [11]: ≤ 30% | functional activity at the D2 receptor [12]: no functional activity | CLint scaled [13]: 23.4 mL/min/kg | ACh Max versus high-expressing HTS lines [14]: slightly lower ACh Max

Other lines, results leading:

pEC50 [1]: < 5.00
Structure (SMILES): CCOC(=O)N1CCC(N2CCC[C@@H](NC(=O)c3ccc(F)cc3C)C2)CC1 [20a]

pEC50 [1]: < 5.00
Structure (SMILES): CCOC(=O)N1CCC(N2CCC[C@@H](NC(=O)c3ccccc3)C2)CC1 [20b]

pEC50 [1]: < 5.00
Structure (SMILES): CCOC(=O)N1CCC(N2CCC[C@@H](NC(=O)c3cccc(F)c3)C2)CC1 [20c]

pEC50 [1]: < 5.00
Structure (SMILES): CCOC(=O)N1CCC(N2CCC[C@@H](NC(=O)c3cccc(OC)c3)C2)CC1 [20d]

pEC50 [1]: < 5.00
Structure (SMILES): CCOC(=O)N1CCC(N2CCC[C@@H](NC(=O)c3ccc(F)c(F)c3)C2)CC1 [20e]

pEC50 [1]: < 5.00
Structure (SMILES): CCOC(=O)N1CCC(N2CCC[C@@H](NC(=O)c3ccc(C)cc3)C2)CC1 [20f]

pEC50 [1]: < 5.00
Structure (SMILES): CCOC(=O)N1CCC(N2CCC[C@@H](NC(=O)C3CCCCC3)C2)CC1 [20g]

pEC50 [1]: < 5.00
Structure (SMILES): CCOC(=O)N1CCC(N2CCC[C@@H](NC(=O)c3cccs3)C2)CC1 [20h]

pEC50 [1]: < 5.00
Structure (SMILES): CCOC(=O)N1CCC(N2CCC[C@@H](NC(=O)c3ccc(OC)cc3)C2)CC1 [20i]

pEC50 [1]: < 5.00
Structure (SMILES): CCOC(=O)N1CCC(N2CCC[C@@H](NC(=O)c3ccccc3Cl)C2)CC1 [20j]

pEC50 [1]: < 5.00
Structure (SMILES): CCOC(=O)N1CCC(N2CCC[C@@H](NC(=O)C3CCCC3)C2)CC1 [20k]
